Reference: ChEMBL document CHEMBL1671820, “Incorporation of basic side chains into cryptolepine scaffold: structure-antimalarial activity relationships and mechanistic studies” (J Med Chem, 2011)

Experiments:
Plasmodium falciparum [1] = assay: Antiplasmodial activity against chloroquine and pyrimethamine-resistant ring stage Plasmodium falciparum V1/S infected in human red blood cells after 48 hrs; assay type: functional, organism-based
[2] = Selectivity index, ratio of IC50 for african green monkey Vero cells to IC50 for chloroquine-resistant ring stage Plasmodium falciparum W2; assay type: toxicity, cell-based; details: read-out: Ratio IC50
Method in brief: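 Vero IC50 divided by W2 IC50. Vero: 15000 cells/well adhered overnight, then log dilutions from 30 mg/mL DMSO stock for 48 h. MTT 0.5 mg/mL final for 2 h at 37 C, formazan dissolved in 95% ethanol, A570 read against DMSO vehicle as 100% viability. W2: 48 h YOYO-1 flow-cytometric growth assay in human erythrocytes.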

Plasmodium falciparum [3] = assay: Antiplasmodial activity against chloroquine-sensitive ring stage Plasmodium falciparum 3D7 infected in human red blood cells after 48 hrs; assay type: functional, organism-based; details: 3D7, 48 h
Heme = assay: Binding affinity to heme by UV-visible titration
Method in brief: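 Hematin monomer (FPIX-OH, 10 μM) in pH 5.5 HEPES-buffered 40% DMSO v/v at 25 C, titrated with ligand from 100 μM solution until above hematin concentration. Stirred 1 min per addition; spectra 230–500 nm, Soret change at 402 nm. Absorbance dilution-corrected, nonlinear fit for Kd; Kass calculated from Kd.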

Plasmodium falciparum [4] = assay: Resistance index, ratio of IC50 for chloroquine-resistant ring stage Plasmodium falciparum W2 to IC50 for chloroquine-sensitive ring stage Plasmodium falciparum 3D7; assay type: functional
Method in brief: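 W2 IC50 divided by 3D7 IC50. Both were measured by 48 h YOYO-1 flow-cytometric growth assay on sorbitol-synchronised 1% ring-stage cultures in human erythrocytes at 37 C under 3% O2.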

[5] = Inhibition of Plasmodium falciparum falcipain 2
Plasmodium falciparum [6] = assay: Antiplasmodial activity against chloroquine-sensitive, mefloquine-resistant ring stage Plasmodium falciparum D6 infected in human red blood cells after 48 hrs; assay type: functional, organism-based; details: D6, 48 h
Nucleic Acid = assay: Binding affinity to s(GATCCTAGGATC)2-DNA by fluorescence spectroscopy; assay type: nucleic-acid assay
Method in brief: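 Buffer 0.01 M phosphate pH 7.4, 0.1 M NaCl, 25.0 C, 1 cm quartz cuvettes. Fluorescence: excitation 339 nm, emission 450–500 nm. Dilution-corrected intensity change fitted to single-site binding for Kd; Kass taken as 1/Kd.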

Plasmodium falciparum [7] = assay: Antiplasmodial activity against chloroquine-resistant ring stage Plasmodium falciparum W2 infected in human red blood cells after 48 hrs; assay type: functional, organism-based; details: W2, 48 h
Vero = assay: Cytotoxicity against african green monkey Vero cells after 48 hrs by MTT assay; assay type: cell-based; details: Chlorocebus sabaeus
Method in brief: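 Vero monkey kidney cells in DMEM with 10% FBS at 37 C, 7% CO2; seeded 15000 cells/well and adhered overnight. Log dilutions from 30 mg/mL DMSO stock, 48 h exposure. MTT at 0.5 mg/mL final for 2 h; formazan dissolved in 95% ethanol, read at 570 nm. Viability relative to DMSO-medium wells; IC50 from concentration–viability curve; doxorubicin as standard.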

[8] = Inhibition of Plasmodium falciparum falcipain 3

SMILES | IC50 (Plasmodium falciparum [1]) [nM] | selectivity ratio [2] | IC50 (Plasmodium falciparum [3]) [nM] | Ka (Heme) [×10⁶ /M] | Ratio IC50 (Plasmodium falciparum [4]) | IC50 [5] [µM] | IC50 (Plasmodium falciparum [6]) [nM] | Ka (Nucleic Acid) [×10⁶ /M] | IC50 (Plasmodium falciparum [7]) [nM] | IC50 (Vero) [µM] | IC50 [8] [µM]
CN(C)CCNc1c2ccccc2[n+](C)c2c1[nH]c1ccccc12.[Cl-] | 85 | 111 | 62 | 0.12 | 0.8 | > 50 | 66 | 3.1 | – | – | –
CCN(CC)CCCCNc1c2ccccc2[n+](C)c2c1[nH]c1ccccc12.[Cl-] | 66 | 358 | 22.3 | 0.15 | 0.4 | – | 71 | 9 | 29 | 10 | –
CN(C)CCCNc1c2ccccc2[n+](C)c2c1[nH]c1ccccc12.[Cl-] | 51 | 109 | 24 | 0.066 | 0.4 | 34 | 46 | 3 | 20 | – | > 50
C[n+]1c2ccccc2c(Nc2ccccc2)c2[nH]c3ccccc3c21.[Cl-] | 128 | 2 | 291 | 0.155 | 0.2 | 14 | 154 | 0.51 | 265 | – | –
CCN(CC)c1c2ccccc2[n+](C)c2c1[nH]c1ccccc12.[Cl-] | 1770 | 2 | 2200 | 0.19 | 0.7 | 18 | 1290 | 0.47 | 1250 | – | 46.3
C[n+]1c2ccccc2c(Nc2cccnc2)c2[nH]c3ccccc3c21.[Cl-] | 279 | 14 | 247 | 0.17 | 0.6 | 9.32 | 166 | 1 | 180 | – | –
CN(C)CC(C)(C)CNc1c2ccccc2[n+](C)c2c1[nH]c1ccccc12.[Cl-] | 144 | 18 | 146 | 0.069 | 1.3 | 33.5 | 250 | 2.6 | – | – | 26
CC(C)CN1CCC(Nc2c3ccccc3[n+](C)c3c2[nH]c2ccccc23)CC1.[Cl-] | 76 | 70 | 70 | 0.227 | 0.9 | 10.5 | 86 | 0.74 | 70 | – | 16
C[n+]1c2ccccc2c(NC2CCN(Cc3ccccc3O)CC2)c2[nH]c3ccccc3c21.[Cl-] | 418 | 10 | 536 | 0.108 | 0.7 | 14.8 | 185 | 0.6 | 276 | – | 43
CCN(CC)CCNc1c2ccccc2[n+](C)c2c1[nH]c1ccccc12.[Cl-] | 72 | 34 | 130 | 0.41 | 1.2 | > 50 | 70 | 1.14 | – | – | –
C[n+]1c2cc(Cl)ccc2c(NC2CCNCC2)c2[nH]c3cc(Cl)ccc3c21.[Cl-] | 35 | 16 | 31 | 0.12 | 1.4 | 4.8 | 30 | 1.6 | 48 | – | –
CC(C)NCCCNc1c2ccccc2[n+](C)c2c1[nH]c1ccccc12.[Cl-] | 28 | 125 | 26.1 | 0.2 | 0.8 | > 25 | 34 | 5 | – | – | –
C[n+]1c2ccccc2c(NC2CCN(Cc3ccccc3)CC2)c2[nH]c3ccccc3c21.[Cl-] | 59 | 21 | 56 | 0.125 | 1.8 | 12.8 | 86 | 0.68 | 108 | – | –
CCN(CC)CCCC(C)Nc1c2ccccc2[n+](C)c2c1[nH]c1ccccc12.[Cl-] (centres undefined) | 274 | 103 | 145 | 0.062 | 0.4 | 11.6 | 161 | 4.3 | 122 | – | 7
CC(CN(C)C)Nc1c2ccccc2[n+](C)c2c1[nH]c1ccccc12.[Cl-] (centres undefined) | 165 | 23 | 202 | 0.148 | 0.9 | 8.3 | 78 | 1.9 | 142 | – | 14
CCN(CC)CCCNc1c2ccccc2[n+](C)c2c1[nH]c1ccccc12.[Cl-] | 29 | 78 | 20 | 0.127 | 1.1 | – | – | 9.1 | – | – | –
C[n+]1c2cc(Cl)ccc2c(NC2CCNCC2)c2[nH]c3ccccc3c21.[Cl-] | 52 | 98 | 65 | 0.18 | 0.9 | 5.6 | 70 | 4.5 | 45 | – | –
C[n+]1c2ccccc2c(NCCCN2CCCCC2)c2[nH]c3ccccc3c21.[Cl-] | 28 | 56 | 23 | 0.161 | 1.3 | – | 34 | 5.3 | – | 20 | –
C[n+]1c2ccccc2c(Nc2ccc(N3CCCCC3)cc2)c2[nH]c3ccccc3c21.[Cl-] | 176 | 11 | 375 | 0.21 | 2.6 | 8.2 | 287 | 3.4 | 455 | – | –
CCN(CC)Cc1ccc(Nc2c3ccccc3[n+](C)c3c2[nH]c2ccccc23)cc1O.[Cl-] | 15 | 17 | 56 | 0.075 | 3.5 | 15.2 | 24 | 0.8 | 52 | – | –
